# Experimental data as given in ChEMBL document CHEMBL1122623, “Activities of morphinone and N-(cyclopropylmethyl)normorphinone at opioid receptors” (J Med Chem, 1984).
# Values joined by “and” are separate entries in the source; they are usually repeats but may differ in a detail not shown here. Equal entries are not always repeated. Active and inactive are the calls of the source. No cut-off for these calls is given here.
# Columns and labels:
# Format in all cases: functional
# Mus musculus [1] = assay: Analgesic activity, 30 min after subcutaneous administration of the compound, in mice
# Cavia porcellus = species: Cavia porcellus; assay: Agonist activity in guinea pig ileum preparation
# Procedure, shortened: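 Electrically stimulated guinea pig ileum. Agonist IC50 is derived from concentration-response curves, with the number of experiments noted for each. In a separate run, tissue is depleted of functional μ receptors by preincubation with β-FNA before the agonist curve is repeated.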
# Mus musculus [2] = assay: Mice were intracerebroventricularly injected with 10 nmol and challenged with a 10 mg/kg subcutaneous dose of morphine sulfate; percentage of animals exhibiting analgesia was reported, after 2 hr
# Mus musculus [3] = assay: Analgesic activity by tail-flick procedure, after intracerebroventricular administration in mice. Compound is inactive at 10 nmol/mouse
# Mus musculus [4] = assay: Mice were intracerebroventricularly injected with 10 nmol and challenged with a 10 mg/kg subcutaneous dose of morphine sulfate; percentage of animals exhibiting analgesia was reported, after 24 hr
# Mus musculus [5] = species: Mus musculus; assay: Antagonist activity in mouse vas deferens preparation.
# [6] = Irreversible antagonist activity is measured from the ratio of agonist activity (IC50) to that of the control (morphine).
# Procedure, shortened: (§1)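 Electrically stimulated guinea pig ileum or mouse vas deferens. Tissue is incubated 30 min with 200 nM compound, then washed 20 times. […] Number of experiments is noted.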
# [7] = Irreversible antagonist activity is measured from the ratio of agonist activity (IC50) to that of the control (ethylketazocine).; procedure, shortened: as §1
# Mus musculus [8] = assay: Mice were intracerebroventricularly injected with 10 nmol and challenged with a 10 mg/kg subcutaneous dose of morphine sulfate; percentage of animals exhibiting analgesia was reported, after 0.5 hr
# Mus musculus [9] = assay: analgesic activity by tail-flick procedure, after intracerebroventricular administration in mice; Compound is inactive at 10 nmol/mouse
SMILES,IC50 (Cavia porcellus) [nM],Dose (Mus musculus [2]) [%],Dose (Mus musculus [4]) [%],IC50 (Mus musculus [5]) [nM],Ratio [7],also measured
CN1CC[C@]23c4c5ccc(O)c4O[C@H]2[C@@H](O)C=C[C@H]3[C@H]1C5 [MORPHINE],,,,,,ED50 (Mus musculus [1]): 2.8 nM mouse-1
CN1CCC23c4c5ccc(O)c4O[C@H]2C(=O)C=CC3C1C5 (some centres not stated),108,80,67,47,0.92,ED50 (Mus musculus [3]): 11.1 nM mouse-1; Ratio [6]: 0.67 and 0.68
CC(C)C[C@@H](NC(=O)[C@H](Cc1ccccc1)NC(=O)CNC(=O)[C@@H](C)NC(=O)[C@@H](N)Cc1ccc(O)cc1)C(=O)O [DADLE],,,,0.22,,
CCOc1ccc2c(c1)C1(C)CCN(CC3CC3)C(C2=O)C1C (configuration not stated) [ETHYLKETAZOCINE],1.6,,,,,
O=C1C=CC2C3Cc4ccc(O)c5c4C2(CCN3CC2CC2)[C@H]1O5 (some centres not stated),300,60,67,300,0.82,Dose (Mus musculus [8]): 10%; ED50 (Mus musculus [9]): inactive
